Calls of active or inactive are those of the source. No cut-off for these calls is given here.
Legend:
[1] = Tmax in healthy human at 400 mg, po administered as single dose; format: ADME, organism-based; details: in vivo
In short: (§1)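 Six healthy subjects (study Ia), fasted from 10 h before to 4 h after the oral dose; serial plasma sampled up to 314 h. Plasma extracted with diethyl ether, then reversed-phase HPLC on a C18 column with fluorescence detection (ex 320/em 370 nm). Noncompartmental analysis: Cmax and Tmax observed; terminal t1/2 = ln2/λz; AUC by linear-log trapezoidal, AUCinf extrapolated.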

[2] = Cmax in healthy human plasma at 400 mg, po administered as single dose; format: ADME, organism-based; design: dose 400 mg, route oral; in short: as §1
[3] = Terminal half life in healthy human at 400 mg, po administered as single dose; format: ADME, organism-based; details: in vivo, read-out: beta t1/2 (converted); in short: as §1
[4] = AUC (last) in healthy human at 400 mg, po administered as single dose; format: ADME, organism-based; design: dose 400 mg, time 0 - last, route oral; details: plasma; in short: as §1
[5] = AUC (infinity) in healthy human at 400 mg, po administered as single dose; format: ADME, organism-based; design: dose 400 mg, time infinity, route oral; details: plasma; in short: as §1
[6] = Apparent oral clearance in healthy human at 400 mg, po administered as single dose; format: ADME, organism-based; details: in vivo
[7] = Apparent peripheral distribution volume in healthy human at 400 mg, po administered as single dose; format: ADME, organism-based; details: in vivo, read-out: Vz/F
Homo sapiens [8] = assay: Tmax in healthy human assessed as desethylchloroquine level at 400 mg, po administered as single dose; format: ADME, organism-based; details: in vivo; in short: as §1
Homo sapiens [9] = assay: Cmax in healthy human plasma assessed as desethylchloroquine level at 400 mg, po administered as single dose; format: ADME, organism-based; design: dose 400 mg, route oral; details: in vivo; in short: as §1
Homo sapiens [10] = assay: Terminal half life in healthy human assessed as desethylchloroquine level at 400 mg, po administered as single dose; format: ADME, organism-based; details: in vivo; in short: as §1
Homo sapiens [11] = assay: AUC (last) in healthy human assessed as desethylchloroquine level at 400 mg, po administered as single dose; format: ADME, organism-based, Plasma; design: dose 400 mg, time 0 - last, route oral; details: in vivo; in short: as §1
Homo sapiens [12] = assay: AUC (infinity) in healthy human assessed as desethylchloroquine level at 400 mg, po administered as single dose; format: ADME, organism-based, Plasma; design: dose 400 mg, route oral, time infinity; details: in vivo; in short: as §1
Homo sapiens [13] = assay: Ratio of AUC for desethylchloroquine level to AUC for compound in healthy human at 400 mg, po administered as single dose; format: ADME, organism-based; details: in vivo
In short: (§2)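 Six healthy volunteers in study Ia, fasted from 10 h before to 4 h after dosing, sampled serially up to 314 h. Plasma was stored at –70°C, ether-extracted from ammonia-alkalinised plasma with an internal standard, and assayed by C18 RP-HPLC with fluorescence (ex 320/em 370 nm). Calibration was 10–2,000 ng/ml for parent and 5–200 ng/ml for DCQ/BDCQ. Metabolite and parent AUCs came from noncompartmental linear-log trapezoidal analysis with λz extrapolation to infinity.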

Homo sapiens [14] = assay: Ratio of AUC for bisdesethylchloroquine level to AUC for compound in healthy human at 400 mg, po administered as single dose; format: ADME, organism-based; details: in vivo; in short: as §2
Homo sapiens [15] = assay: Tmax in healthy human assessed as bisdesethylchloroquine level at 400 mg, po administered as single dose; format: ADME, organism-based; details: in vivo; in short: as §1
Homo sapiens [16] = assay: Cmax in healthy human plasma assessed as bisdesethylchloroquine level at 400 mg, po administered as single dose; format: ADME, organism-based; design: dose 400 mg, route oral; details: in vivo; in short: as §1
Homo sapiens [17] = assay: Terminal half life in healthy human assessed as bisdesethylchloroquine level at 400 mg, po administered as single dose; format: ADME, organism-based; details: in vivo; in short: as §1
Homo sapiens [18] = assay: AUC (last) in healthy human assessed as bisdesethylchloroquine level at 400 mg, po administered as single dose; format: ADME, organism-based, Plasma; design: dose 400 mg, route oral, time 0 - last; details: in vivo; in short: as §1
Homo sapiens [19] = assay: AUC (infinity) in healthy human assessed as bisdesethylchloroquine level at 400 mg, po administered as single dose; format: ADME, organism-based, Plasma; design: dose 400 mg, time infinity, route oral; details: in vivo; in short: as §1
Plasmodium vivax = assay: Antimalarial activity against Plasmodium vivax infected in patient assessed as prophylaxis at 400 mg, po once a week

- Tmax [1]: 2.4 h
- Cmax [2]: 1220 nM
- half-life [3]: 172 h
- AUC(0-t) [4]: 75.4 µM·h
- AUC(0-inf) [5]: 102 µM·h
- CL/F [6]: 200 mL/min
- Vd/F [7]: 2850 L
- Tmax (Homo sapiens [8]): 6.1 h
- Cmax (Homo sapiens [9]): 60 nM
- beta t1/2 (Homo sapiens [10]): 549.9 h
- AUC (Homo sapiens [11]): 12.2 µM·h
- AUC (Homo sapiens [12]): 37.7 µM·h
- Ratio (Homo sapiens [13]): 0.39
- Ratio (Homo sapiens [14]): 0.63
- Tmax (Homo sapiens [15]): 72.8 h
- Cmax (Homo sapiens [16]): 360 nM
- beta t1/2 (Homo sapiens [17]): 241 h
- AUC (Homo sapiens [18]): 34 µM·h
- AUC (Homo sapiens [19]): 53.6 µM·h
Structure (SMILES): CCN(CCO)CCCC(C)Nc1ccnc2cc(Cl)ccc12 (stereo not given) [HYDROXYCHLOROQUINE]
- Activity (Plasmodium vivax): inactive

Reference: ChEMBL document CHEMBL1649152, “Pharmacokinetics of hydroxychloroquine and its clinical implications in chemoprophylaxis against malaria caused by Plasmodium vivax” (Antimicrob Agents Chemother, 2009)
